Measured values taken from ChEMBL document CHEMBL4229560, “Increasing C-Terminal Hydrophobicity Improves the Cell Permeability and Antiproliferative Activity of PACE4 Inhibitors against Prostate Cancer Cell Lines” (J Med Chem, 2018).
Where a SMILES comes first, the peptide text is derived from it. [ ]: non-standard residue; d: D form. The star is where a group is joined. Phe(4-guanidino) = N=C(N)Nc1ccc(C[C@H](N)C(=O)O)cc1; Phe(4-NH2) = Nc1ccc(C[C@H](N)C(=O)O)cc1; Tryptamide = c1ccc2c(CCN*)c[nH]c2c1; βAla = NCCC(=O)O

How the values were obtained:
[1] = target: T1, Proprotein convertase subtilisin/kexin type 6 (Homo sapiens, UniProt P29122); experiment: Inhibition of recombinant human PACE4 expressed in S2 insect cells using pyroGlu-Arg-Thr-Lys-Arg-AMC peptide as substrate after 1 hr by spectrofluorometry
T1 sequence (P29122 whole entry): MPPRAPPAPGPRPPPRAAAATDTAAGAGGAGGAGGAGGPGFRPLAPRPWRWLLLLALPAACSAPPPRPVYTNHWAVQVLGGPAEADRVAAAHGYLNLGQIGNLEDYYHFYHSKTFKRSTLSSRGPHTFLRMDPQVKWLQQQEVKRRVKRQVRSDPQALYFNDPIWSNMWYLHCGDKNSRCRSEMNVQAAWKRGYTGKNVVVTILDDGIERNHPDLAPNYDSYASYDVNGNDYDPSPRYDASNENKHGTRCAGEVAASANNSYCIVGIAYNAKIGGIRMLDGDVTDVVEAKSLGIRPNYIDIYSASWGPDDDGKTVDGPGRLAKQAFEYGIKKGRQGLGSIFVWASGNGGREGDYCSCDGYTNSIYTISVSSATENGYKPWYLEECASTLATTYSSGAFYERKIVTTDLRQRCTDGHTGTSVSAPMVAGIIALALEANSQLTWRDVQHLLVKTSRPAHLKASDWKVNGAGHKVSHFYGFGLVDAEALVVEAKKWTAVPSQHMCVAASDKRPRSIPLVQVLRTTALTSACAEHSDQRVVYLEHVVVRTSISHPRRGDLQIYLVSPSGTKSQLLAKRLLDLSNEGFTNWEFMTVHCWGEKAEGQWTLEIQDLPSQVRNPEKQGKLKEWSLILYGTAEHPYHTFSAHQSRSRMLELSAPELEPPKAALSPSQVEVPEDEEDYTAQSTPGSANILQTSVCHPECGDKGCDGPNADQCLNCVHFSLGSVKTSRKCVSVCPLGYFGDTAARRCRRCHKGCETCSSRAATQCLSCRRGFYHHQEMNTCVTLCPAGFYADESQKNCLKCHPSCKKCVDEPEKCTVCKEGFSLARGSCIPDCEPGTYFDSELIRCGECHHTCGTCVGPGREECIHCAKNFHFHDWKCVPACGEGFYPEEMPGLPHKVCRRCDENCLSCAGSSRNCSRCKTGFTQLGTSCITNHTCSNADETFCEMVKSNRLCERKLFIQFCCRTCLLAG
Summary of the method: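 Human recombinant PACE4 made in S2 insect cells and purified. Assay buffer 20 mM Bis-Tris pH 6.5, 1 mM CaCl2, 1.8 g/L BSA. Substrate 100 µM per well, inhibitors 0–10 µM, 2 units enzyme. Fluorescence (ex 370/em 460 nm) followed in real time for 1 h. Ki from IC50 by Cheng–Prusoff; duplicate or triplicate.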

Homo sapiens = species on record: Homo sapiens; experiment: Selectivity ratio of Ki for recombinant human furin to Ki for recombinant human PACE4
Summary of the method: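 Ki values came from human recombinant enzymes expressed in S2 insect cells. Furin was assayed in 100 mM HEPES pH 7.5, 1 mM CaCl2, 1 mM β-mercaptoethanol and 1.8 g/L BSA. PACE4 was assayed in 20 mM Bis-Tris pH 6.5, 1 mM CaCl2 and 1.8 g/L BSA. Substrate was pERTKR-AMC at 100 µM, with inhibitor at 0–10 µM. Fluorescence (ex 370/em 460 nm) was read for 1 h, and Ki derived by Cheng-Prusoff.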

DU-145 [2] = experiment: Antiproliferative activity against human DU145 cells after 72 hrs by MTT assay; format: functional, cell-based; details: DU-145, 72 h
Summary of the method: (§1)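 MTT assay run 72 h. Seeding was ~1500 cells/well for DU145 and ~2500 cells/well for LNCaP, in RPMI 1640 with 5% FBS (DU145) or 10% FBS (LNCaP). Medium was changed after 24 h, then inhibitor added at 1–300 µM or 1–150 µM. MTT was added at 1 g/L final for 4 h and formazan dissolved in 2-propanol/HCl. Readings were relative to vehicle (water, 0.1% DMSO). IC50 was from at least two independent experiments.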

Furin = Furin (Homo sapiens, UniProt P09958); experiment: Inhibition of recombinant human furin expressed in S2 insect cells using pyroGlu-Arg-Thr-Lys-Arg-AMC peptide as substrate after 1 hr by spectrofluorometry
Summary of the method: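 Furin was human recombinant from S2 insect cells, purified. Buffer 100 mM HEPES pH 7.5, 1 mM CaCl2, 1 mM β-mercaptoethanol, 1.8 g/L BSA. Substrate 100 µM per well, inhibitors 0–10 µM, 2 units enzyme. Real-time fluorescence (ex 370/em 460 nm) over 1 h. Ki by Cheng–Prusoff; duplicate or triplicate.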

DU-145 [3] = experiment: Antiproliferative activity against human DU145 cells up to 300 uM after 72 hrs by MTT assay relative to control; format: functional; summary of the method: as §1
LNCaP [4] = experiment: Antiproliferative activity against human LNCAP cells after 72 hrs by MTT assay; format: functional, cell-based; summary of the method: as §1
DU-145 [5] = experiment: Cytotoxicity against human DU145 cells assessed as effect on live cells >10 uM after 1.5 hrs by propidium iodide-staining based FACS analysis; format: cell-based; details: du-145, 1.5 h
Summary of the method: (§2)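 DU145 cells (200 000 per well) exposed to peptides in serum-free medium for 1.5 h at 1, 10, 50 and 100 µM, or 1, 10, 15, 20, 30, 50, 100 µM for the dose-response set. Cells trypsinized, washed, resuspended in PBS, PI added (final 10 µg/mL), fluorescence read by flow cytometry; IC50(PI) from the dose-response curve; at least two independent experiments.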

[6] = Drug uptake in human DU145 cells at 1 uM after 1 hr using FITC labelled compound by flow cytometric analysis relative to FITC-[betaAla]-LLLLRVKR-NH2 peptide; format: ADME, cell-based; details: du-145, 1 h
Summary of the method: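 DU145 cells were plated at 200000 per dish and grown 48 h at 37 °C. They were exposed to 1 µM N-terminally FITC-labelled peptide for 1 h at 37 °C, then trypsinized, washed and resuspended in PBS. PI at 10 µg/mL was added to gate out dead cells. Parallel tubes were quenched with 0.04% trypan blue to remove membrane-bound signal. Flow cytometry counted at least 10000 events.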

DU-145 [7] = experiment: Cytotoxicity against human DU145 cells assessed as effect on live cells up to 100 uM after 1.5 hrs by propidium iodide-staining based FACS analysis; format: cell-based; details: du-145, 1.5 h; summary of the method: as §2
LNCaP [8] = experiment: Antiproliferative activity against human LNCAP cells up to 300 uM after 72 hrs by MTT assay relative to control; format: functional; summary of the method: as §1
[9] = Half life in human plasma by ion chromatogram-based analysis; format: ADME, cell-free
Summary of the method: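 Peptide at 50 µM was incubated at 37 °C in human serum from male AB plasma. At each time point, plasma was precipitated with MeOH containing Fmoc-Leu-OH internal standard, centrifuged and filtered. Samples were analysed by UPLC-MS. The peptide/standard ratio of total ion chromatogram peak area was expressed relative to 0 h.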

Sequence of Furin (P09958 whole entry): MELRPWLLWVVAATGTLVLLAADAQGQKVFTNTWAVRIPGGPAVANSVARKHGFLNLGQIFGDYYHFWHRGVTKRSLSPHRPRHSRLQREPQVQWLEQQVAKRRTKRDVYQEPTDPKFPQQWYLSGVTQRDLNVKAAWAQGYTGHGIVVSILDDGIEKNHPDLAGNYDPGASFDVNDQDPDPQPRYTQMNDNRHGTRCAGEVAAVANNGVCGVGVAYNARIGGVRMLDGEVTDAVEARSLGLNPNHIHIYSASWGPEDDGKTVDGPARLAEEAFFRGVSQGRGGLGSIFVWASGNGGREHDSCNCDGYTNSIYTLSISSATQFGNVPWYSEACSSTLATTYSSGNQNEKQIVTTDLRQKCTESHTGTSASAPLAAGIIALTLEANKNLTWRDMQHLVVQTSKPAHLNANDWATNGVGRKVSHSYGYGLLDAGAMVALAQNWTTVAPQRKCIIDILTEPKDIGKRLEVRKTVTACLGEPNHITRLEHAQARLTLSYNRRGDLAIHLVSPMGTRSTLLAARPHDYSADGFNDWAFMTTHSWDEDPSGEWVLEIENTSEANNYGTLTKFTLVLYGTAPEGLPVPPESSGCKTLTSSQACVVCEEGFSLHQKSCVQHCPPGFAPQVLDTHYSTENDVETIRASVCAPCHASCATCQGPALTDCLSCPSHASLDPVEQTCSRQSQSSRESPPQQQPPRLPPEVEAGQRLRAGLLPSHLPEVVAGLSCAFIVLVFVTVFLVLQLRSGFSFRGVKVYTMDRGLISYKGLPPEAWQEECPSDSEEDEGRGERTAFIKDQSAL

Row | Compound | Ki [1] [nM] | Ratio Ki (Homo sapiens) | IC50 (DU-145 [2]) [nM] | Ki (Furin) [nM] | further results
1 | Ac-LLLLRVKRT-NH2 | 22 | 5 | 170000 | 100 | –
2 | Ac-LLLLRVKRF-NH2 | 20 | 4 | 70000 | 74 | IC50 (LNCaP [4]): 170000 nM
3 | Ac-LLLLRVKRS-NH2 | 64 | 5 | 240000 | 330 | –
4 | CC(=O)N[C@H](CC(C)C)C(=O)N[C@@H](CC(C)C)C(=O)N[C@@H](CC(C)C)C(=O)N[C@@H](CC(C)C)C(=O)N[C@@H](CCCNC(=N)N)C(=O)N[C@H](C(=O)N[C@@H](CCCCN)C(=O)N[C@@H](CCCNC(=N)N)C(=O)NCCc1ccc(C(=N)N)cc1)C(C)C | 68 | 10 | 41000 | 700 | IC50 (LNCaP [4]): 67000 nM
5 | CC(=O)N[C@@H](CC(C)C)C(=O)N[C@@H](CC(C)C)C(=O)N[C@@H](CC(C)C)C(=O)N[C@@H](CC(C)C)C(=O)N[C@@H](CCCNC(=N)N)C(=O)N[C@H](C(=O)N[C@@H](CCCCN)C(=O)N[C@@H](CCCNC(=N)N)C(=O)N[C@@H](Cc1ccc(NC(=N)N)cc1)C(N)=O)C(C)C (Ac-LLLLRVKR[Phe(4-guanidino)]-NH2) | 11 | 13 | 83000 | 140 | IC50 (LNCaP [4]): 92000 nM
6 | Ac-LLLLRVKR-NH2 | – | 20 | – | – | –
7 | CC(C)C[C@H](NC(=O)CCN)C(=O)N[C@@H](CC(C)C)C(=O)N[C@@H](CC(C)C)C(=O)N[C@@H](CC(C)C)C(=O)N[C@@H](CCCNC(=N)N)C(=O)N[C@H](C(=O)N[C@@H](CCCCN)C(=O)N[C@@H](CCCNC(=N)N)C(=O)NCCc1c[nH]c2ccccc12)C(C)C (H-[βAla]LLLLRVKR-Tryptamide) | – | – | – | – | fold change (FC) [6]: 3.5
8 | Ac-LLLLRVKRI-NH2 | 64 | 5 | 72000 | 290 | Activity (LNCaP [8]): <50%
9 | Ac-LLLLRVKRM-NH2 | 32 | 5 | 130000 | 170 | –
10 | Ac-LLLLRVKRY-NH2 | 29 | 2 | 100000 | 64 | –
11 | CC(C)C[C@H](NC(=O)CCN)C(=O)N[C@@H](CC(C)C)C(=O)N[C@@H](CC(C)C)C(=O)N[C@@H](CC(C)C)C(=O)N[C@@H](CCCNC(=N)N)C(=O)N[C@H](C(=O)N[C@@H](CCCCN)C(=O)N[C@@H](CCCNC(=N)N)C(=O)N[C@@H](CCCNC(=N)N)C(N)=O)C(C)C (H-[βAla]LLLLRVKRR-NH2) | – | – | – | – | Drug uptake [6]: Active
12 | Ac-LLLLRVKRA-NH2 | 37 | 6 | 160000 | 210 | –
13 | CC(C)C[C@H](NC(=O)CCN)C(=O)N[C@@H](CC(C)C)C(=O)N[C@@H](CC(C)C)C(=O)N[C@@H](CC(C)C)C(=O)N[C@@H](CCCNC(=N)N)C(=O)N[C@H](C(=O)N[C@@H](CCCCN)C(=O)N[C@@H](CCCNC(=N)N)C(=O)N[C@@H](CCCCN)C(N)=O)C(C)C (H-[βAla]LLLLRVKRK-NH2) | – | – | – | – | Drug uptake [6]: Active
14 | CC(=O)N[C@@H](CC(C)C)C(=O)N[C@@H](CC(C)C)C(=O)N[C@@H](CC(C)C)C(=O)N[C@@H](CC(C)C)C(=O)N[C@@H](CCCNC(=N)N)C(=O)N[C@H](C(=O)N[C@@H](CCCCN)C(=O)N[C@@H](CCCNC(=N)N)C(=O)N[C@@H](Cc1ccc(N)cc1)C(N)=O)C(C)C (Ac-LLLLRVKR[Phe(4-NH2)]-NH2) | 32 | 4 | 139000 | 130 | IC50 (LNCaP [4]): 170000 nM
15 | Ac-LLLLRVKRE-NH2 | 58 | 4 | – | 260 | Activity (DU-145 [3]): <50%
16 | CC(C)C[C@H](NC(=O)CCN)C(=O)N[C@@H](CC(C)C)C(=O)N[C@@H](CC(C)C)C(=O)N[C@@H](CC(C)C)C(=O)N[C@@H](CCCNC(=N)N)C(=O)N[C@H](C(=O)N[C@@H](CCCCN)C(=O)N[C@@H](CCCNC(=N)N)C(=O)N[C@@H](Cc1c[nH]c2ccccc12)C(N)=O)C(C)C (H-[βAla]LLLLRVKRW-NH2) | – | – | – | – | fold change (FC) [6]: 2
17 | Ac-LLLLRVKRL-NH2 | 170 | 6 | 90000 | 990 | –
18 | Ac-LLLLRVKRP-NH2 | 250 | 4 | 210000 | 990 | –
19 | CC(=O)N[C@H](CC(C)C)C(=O)N[C@@H](CC(C)C)C(=O)N[C@@H](CC(C)C)C(=O)N[C@@H](CC(C)C)C(=O)N[C@@H](CCCNC(=N)N)C(=O)N[C@H](C(=O)N[C@@H](CCCCN)C(=O)N[C@@H](CCCNC(=N)N)C(=O)NCCc1c[nH]c2ccccc12)C(C)C | 70 | 4 | 14000 | 280 | Activity (DU-145 [5]): Toxic; half-life [9]: 48 min; IC50 (LNCaP [4]): 18000 nM
20 | Ac-LLLLRVKRV-NH2 | 38 | 5 | 170000 | 200 | –

Further lines, with some results ahead:

Row | Ki [1] [nM] | Ratio Ki (Homo sapiens) | IC50 (DU-145 [2]) [nM] | Ki (Furin) [nM] | Compound | further results
21 | 44 | 11 | – | 500 | Ac-LLLLRVKRG-NH2 | Activity (DU-145 [3]): <50%
22 | 29 | 4 | 25000 | 110 | Ac-LLLLRVKRW-NH2 | Activity (DU-145 [5]): Toxic; IC50 (LNCaP [4]): 31000 nM
23 | 43 | 5 | 210000 | 190 | Ac-LLLLRVKRQ-NH2 | –
24 | 160 | 16 | 71000 | 2500 | Ac-LLLLRVKRR-NH2 | Activity (DU-145 [7]): Non-Toxic; Activity (LNCaP [8]): <50%
25 | 28 | 5 | – | 130 | Ac-LLLLRVKRN-NH2 | Activity (DU-145 [3]): <50%
26 | 30 | 2 | 230000 | 74 | Ac-LLLLRVKRD-NH2 | –
27 | 33 | 4 | – | 140 | Ac-LLLLRVKRH-NH2 | Activity (DU-145 [3]): <50%
28 | 150 | 17 | 130000 | 2600 | Ac-LLLLRVKRK-NH2 | Activity (DU-145 [7]): Non-Toxic
